# Test results as given in BindingDB's records for doi:10.1021/jm9504767 (Freie Universität Berlin, 1996).
# Target: Histamine H3 receptor (Rattus norvegicus, UniProt Q9QYN8)
# Assay: In vitro antagonistic activity tested against Histamine H3 receptor on synaptosomes from rat cerebral cortex
# How it was run: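 Preloaded 30 min with L-[3H]histidine (0.4 µM) at 37 °C in modified Krebs-Ringer. Washed, resuspended in 2 mM K+ medium, then depolarized 2 min with 2 or 30 mM K+ (final). […] Stopped by rapid centrifugation; liquid scintillation. Ki by Cheng-Prusoff; mean ± SEM, ≥3 determinations.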
# Chain of Histamine H3 receptor (Q9QYN8 whole entry): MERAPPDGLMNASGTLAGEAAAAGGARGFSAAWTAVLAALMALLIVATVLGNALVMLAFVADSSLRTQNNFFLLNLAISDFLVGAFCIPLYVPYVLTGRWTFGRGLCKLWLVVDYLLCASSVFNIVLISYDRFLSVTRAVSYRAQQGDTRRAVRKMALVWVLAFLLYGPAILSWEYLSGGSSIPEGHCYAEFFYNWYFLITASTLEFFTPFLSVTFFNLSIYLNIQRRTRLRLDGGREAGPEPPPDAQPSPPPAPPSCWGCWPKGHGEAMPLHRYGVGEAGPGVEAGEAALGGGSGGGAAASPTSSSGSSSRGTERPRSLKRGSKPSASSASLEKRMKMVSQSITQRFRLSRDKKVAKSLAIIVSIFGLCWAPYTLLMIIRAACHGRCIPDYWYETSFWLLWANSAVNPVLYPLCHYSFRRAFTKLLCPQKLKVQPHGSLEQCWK
row,Compound,Ki [nM]
1,COc1ccc(CCC(=O)OCCCc2cnc[nH]2)cc1I [3-(3-Iodo-4-methoxy-phenyl)-propionic acid 3-(1H-imidazol-4-yl)-propyl ester],251
2,"Nc1c(I)cc(C(=O)OCCCc2cnc[nH]2)cc1I [4-Amino-3,5-diiodo-benzoic acid 3-(1H-imidazol-4-yl)-propyl ester]",158
3,Cc1ccc(C(=O)OCCCc2cnc[nH]2)cc1I [3-Iodo-4-methyl-benzoic acid 3-(1H-imidazol-4-yl)-propyl ester],31.6
4,O=C(CCc1ccc(I)cc1)OCCCc1cnc[nH]1 [3-(4-Iodo-phenyl)-propionic acid 3-(1H-imidazol-4-yl)-propyl ester],50
5,Ic1ccc(CCCOCCCc2cnc[nH]2)cc1 [4-{3-[3-(4-Iodo-phenyl)-propoxy]-propyl}-1H-imidazole],31.6

# Other lines, results leading:
row,Ki [nM],Compound
1,16,Ic1cccc(OCCCc2cnc[nH]2)c1 [4-[3-(3-Iodo-phenoxy)-propyl]-1H-imidazole]
2,12.6,Brc1ccc(COCCCc2cnc[nH]2)cc1 [4-[3-(4-Bromo-benzyloxy)-propyl]-1H-imidazole]
3,6.31,Ic1cccc(COCCCc2cnc[nH]2)c1 [4-[3-(3-Iodo-benzyloxy)-propyl]-1H-imidazole]
4,19.9,Ic1ccc(OCCCc2cnc[nH]2)cc1 [4-[3-(4-Iodo-phenoxy)-propyl]-1H-imidazole]
